AHR activator: activates the human aryl hydrocarbon receptor; P35869; AHR-responsive luciferase reporter cells, luminescence; activation, % at 5 µM; hit rate 2.5% among 320,000; in the data active = activation above about 47%;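 also: 0% = vehicle wells and 100% = reference agonist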
Target sequence (P35869 whole entry, looked up): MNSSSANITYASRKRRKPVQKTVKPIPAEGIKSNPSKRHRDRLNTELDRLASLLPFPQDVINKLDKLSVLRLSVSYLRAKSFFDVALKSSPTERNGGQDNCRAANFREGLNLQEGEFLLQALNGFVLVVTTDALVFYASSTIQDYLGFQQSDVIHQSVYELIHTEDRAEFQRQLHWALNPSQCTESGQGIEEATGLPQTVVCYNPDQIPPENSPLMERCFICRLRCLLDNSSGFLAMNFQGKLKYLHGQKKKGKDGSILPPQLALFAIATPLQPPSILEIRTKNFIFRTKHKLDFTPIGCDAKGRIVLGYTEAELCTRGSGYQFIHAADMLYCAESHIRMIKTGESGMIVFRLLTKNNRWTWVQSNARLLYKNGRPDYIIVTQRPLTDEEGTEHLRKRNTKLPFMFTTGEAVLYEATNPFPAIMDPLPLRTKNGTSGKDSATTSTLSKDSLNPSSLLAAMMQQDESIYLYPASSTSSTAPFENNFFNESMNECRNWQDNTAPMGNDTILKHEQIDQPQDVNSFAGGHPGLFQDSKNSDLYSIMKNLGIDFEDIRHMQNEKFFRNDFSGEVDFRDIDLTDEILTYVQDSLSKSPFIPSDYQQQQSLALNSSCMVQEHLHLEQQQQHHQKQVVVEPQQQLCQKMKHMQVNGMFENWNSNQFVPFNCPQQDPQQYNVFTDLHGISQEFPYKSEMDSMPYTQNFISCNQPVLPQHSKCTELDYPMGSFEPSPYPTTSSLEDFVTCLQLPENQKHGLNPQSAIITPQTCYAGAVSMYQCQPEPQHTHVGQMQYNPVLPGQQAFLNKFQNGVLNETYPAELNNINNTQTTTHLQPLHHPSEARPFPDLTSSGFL
CTSL1 counter-1: cathepsin L1 inhibition, PFM18AAP counter-screen; recombinant F. hepatica cathepsin L1, Z-Leu-Arg-MCA fluorescence; inhibition, % at 5.96 µM; hit rate 0.49% among 300,000; AID 1906;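 active = inhibition above the mean of all tested compounds plus 3 SD, set per screening campaign, cut at about 17% in these data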;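 also: 0% = plate median of test compound wells and 100% = 1 µM Z-Phe-Ala-diazomethylketone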
SENP1 FRET inh: inhibitors of human SENP1 SUMO protease catalytic domain | Q9P0U3 | recombinant SENP1 catalytic domain, CyPet-SUMO1-YPet FRET cleavage | inhibition, % at 10 µM | hit rate 0.21% among 360,000;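 active = inhibition at least 30% at 10 µM, raw YFP signal under a set limit, fluorescence ratio 0.5 to 1.5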;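 also: 0% = enzyme with DMSO and 100% = no enzyme wells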
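system = hSENP1 catalytic domain, recombinant | reagent = SFCypet-SUMO1-SFYpet substrate at 25 nM | doses = one dose per compound, 10 µM, 0.5% DMSO | incubation = enzyme reaction for 50 min at room temperature, dark | measured by = FRET, CFP and YFP emission | controls = no-enzyme low, enzyme-DMSO high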
PfM18AAP inh-1: blocks P. falciparum M18 aspartyl aminopeptidase; recombinant PfM18AAP, H-Glu-NHMec fluorogenic cleavage; AID 1822; inhibition, % at 7.35 µM; hit rate 1.2% among 290,000;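 active = inhibition above the campaign mean inhibition over all tested compounds plus 3 SD, cut at about 28% in these data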;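 also: 0% = plate median of test compound wells and 100% = 2 mM ZnCl2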
FXN GAA850 act: frataxin GAA850 promoter activation. hit rate 0.56% among 360,000. HEK293 lucGAA850 FXN promoter luciferase reporter, 24 h; percent of 10 µM SAHA response. activation, % at 6 µM. AID 540364;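 active = activation above the average of all compounds screened plus 3 SD, cutoff fixed separately per campaign, cut at about 7.5% in these data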;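 also: 0% = DMSO wells and 100% = 10 µM SAHA wells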
HDAC3 inhib: blocks human histone deacetylase 3; O15379; recombinant HDAC3, fluorogenic peptide/trypsin coupled, fluorescence; inhibition, % at 8.3 µM; hit rate 0.15% among 320,000; AID 2718; in the data active = inhibition above about 26%, passing the limit was not always enough
PfM18AAP inh-2: confirmation of Plasmodium falciparum M18 aspartyl aminopeptidase inhibitors; AID 2170; hit rate 28% among 2,400; inhibition, % at 7.35 µM; recombinant PfM18AAP, H-Glu-NHMec fluorogenic cleavage; shares compounds with PfM18AAP inh-1;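 active = mean inhibition over replicate wells above the hit cutoff set for the earlier primary screen, cut at about 29% in these data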;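 also: 0% = median of test compound wells and 100% = 2 mM ZnCl2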
CTSL1 counter-2: counter-screen for PFM18AAP inhibitors: confirmation of human cathepsin L inhibitors; shares compounds with PfM18AAP inh-1; purified cathepsin L1, Z-Leu-Arg-MCA fluorescence; inhibition, % at 5.96 µM; 2,400 tested, under 10 active; AID 2178;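 active = average inhibition across replicates above the hit cutoff set in the earlier primary screen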;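 also: 0% = median of test compound wells and 100% = Z-Phe-Ala-diazomethylketone 1 µM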
* marks the source's active call; other numbers are inactive results; ? = inconclusive; nt = no result shown. Only some compounds are listed: those with a hit (about 4.2% of all), similar ones and a draw of the others.

SMILES | AHR activator | CTSL1 counter-1 | SENP1 FRET inh | PfM18AAP inh-1 | FXN GAA850 act | HDAC3 inhib | PfM18AAP inh-2 | CTSL1 counter-2
O=C(Nn1cnnc1)c1ccc(Cl)cc1 | 0 | 1 | 2 | 42* | 0 | ? | 26 | 0
N=c1c(C(=O)NCc2ccco2)cc2c(=O)n3ccccc3nc2n1C1CCCC1 | 6 | 2 | -32 | 36* | 6 | -57 | -31 | 0
O=C(CC[C@H]1O[C@@H](n2cnc3c(NC(=O)c4ccccc4)ncnc32)[C@H](O)[C@@H]1O)NCc1cccc2ccccc12 | nt | nt | 0 | nt | nt | nt | nt | nt
O=c1oc2ccccc2c2oc3cc(O)c(O)cc3c12 | 2 | 5 | 30 | 68* | -1 | 0 | 74* | 3
C/C(=N\Nc1ccc2nncn2n1)c1ccccn1 | -2 | -3 | 4 | 40* | -9 | 3 | -20 | 0
Cn1c2ccc(F)cc2c2nc3ccccc3nc21 | 43 | 3 | -24 | 3 | 7 | -2 | nt | nt
O=C(Nc1ccccc1Oc1ccccc1)c1cccs1 | 3 | -2 | 3 | 10 | 0 | 0 | nt | nt
Cc1ccc(C(=S)N2CCN(Cc3ccccc3)CC2)s1 | 0 | 0 | 1 | 35* | 1 | 11 | 14 | 5
COC(=O)CN(n1cnnc1)S(=O)(=O)c1ccccc1 | 1 | -1 | 1 | 78* | 0 | 2 | 85* | 4
O=C(O)c1cn[nH]c1-n1cnnn1 | 2 | -1 | 2 | 65* | 1 | -4 | 65* | -6
NS(=O)(=O)c1ccc(NC(=S)NC2CCCCCC2)cc1 | -1 | 1 | -2 | 44* | 4 | -3 | 0 | 3
Nc1ccn([C@@H]2O[C@H](CNCc3ccc(OCC(=O)Nc4nccs4)cc3)[C@@H](O)[C@H]2O)c(=O)n1 | nt | nt | 0 | nt | 0 | nt | nt | nt
COc1ccc(C=NNc2ccc(S(=O)(=O)Nc3ccccc3C(=O)O)cc2[N+](=O)[O-])c(OC)c1 | 2 | nt | 5 | nt | 2 | 13 | nt | nt
CCOc1cc(/C=N/NC(N)=S)cc(Br)c1OCc1ccccc1C | 21 | 3 | 1 | -14 | 0 | 9 | nt | nt
Cc1ccc(C2CC(=O)N3CN(c4ccc(Br)cc4)CSC3=C2C#N)o1 (centres undefined) | 3 | 1 | -34 | 37* | -1 | 9 | -4 | 2
O=C(Nn1cnnc1)c1ccc(F)cc1 | 2 | -5 | 4 | 32* | 0 | 3 | 16 | 1
CC(C)Nc1nc(NC(C)C)nc(N(C)N)n1 | 6 | -4 | 1 | 48* | 3 | 2 | 40* | -5
O=C(c1cccn2c(=O)c3ccccc3nc12)N1CCN(Cc2ccc3c(c2)OCO3)CC1 | 12 | 0 | -50 | -4 | 3 | nt | nt | nt
O=C(NNc1ccccc1[N+](=O)[O-])Nc1ccc(F)cc1F | 19 | -2 | -22 | 40* | 1 | 1 | 27 | -3
CNCc1ccccc1Sc1ccc(O)c(O)c1 | 0 | -1 | 2 | 51* | 6 | 2 | 70* | -5
COc1ccccc1/C=C/C(=O)c1ccc(NC(C)=O)cc1 | 12 | -2 | 0 | 2 | 0 | 5 | nt | nt
COc1cccc(/C=N/NC(=O)c2ccc([N+](=O)[O-])cc2Cl)c1O | 6 | 5 | 3 | 8 | -5 | -5 | nt | nt
CN(C)S(=O)(=O)c1cccc(C(=O)Nc2ccccc2Cl)c1 | 0 | -3 | 0 | 5 | 2 | 4 | nt | nt
COc1ccc(N(C)C(=O)Nc2ccc3c(c2)nnn3C)cc1 | -3 | -2 | 1 | 20 | 2 | -1 | nt | nt
COc1ccc(NC(=O)NNC(=O)CCc2ccc(O)c(O)c2)cc1OC | 0 | 3 | -4 | 82* | -1 | 1 | 61* | -2
SMILES | AHR activator | CTSL1 counter-1 | SENP1 FRET inh | PfM18AAP inh-1 | FXN GAA850 act | HDAC3 inhib | PfM18AAP inh-2 | CTSL1 counter-2
COc1ccc(C(=O)NNC(=O)CSc2nnc(C)n2C)cc1 | 0 | -5 | 0 | -11 | 1 | -5 | nt | nt
CN(CC(=O)Nc1cc(S(=O)(=O)N2CCCC2)ccc1Cl)Cc1nc2ccccc2c(=O)[nH]1 | nt | nt | -1 | nt | 1 | nt | nt | nt
CCOC(=O)C(=O)N(C)c1c(CC)nc2c(OCc3cccc(Cl)c3)cccn12 | nt | nt | 0 | nt | 2 | nt | nt | nt
CCCc1nnc(NC(=O)CSc2ncn[nH]2)s1 | 3 | -2 | 0 | 40* | 0 | -7 | 44* | -10
CN1CCC2(CC1)N=C(c1ccc(F)cc1)C(=S)N2C(=O)c1ccccc1 | -1 | -1 | 0 | 33* | 2 | 9 | -39 | -2
CCCCCC[n+]1c(-c2ccccc2)csc1Nc1ccccc1 | 2 | 1 | 0 | -5 | 2 | 3 | nt | nt
O=[N+]([O-])c1ccc(NNC(=S)Nc2ccccc2)cc1 | 26 | -1 | 8 | 39* | -1 | 2 | 32* | -9
O=C(Nc1ccc(F)cc1F)Nc1ccc(F)cc1F | -3 | 1 | 0 | -1 | 4 | 2 | nt | nt
CCOc1cc(C2C(C(=O)c3ccco3)=C(O)C(=O)N2CCc2ccccc2)ccc1O (centres undefined) | 4 | 2 | 2 | 33* | -1 | 8 | -5 | 6
Cn1ncc(Br)c1N1C(=O)CCC1=O | 1 | 1 | -2 | 1 | 1 | -4 | nt | nt
COc1ccc(/C=N/Nc2nc3ccccc3o2)cc1O | 33 | 0 | 2 | 50* | -2 | 8 | -33 | 5
Nc1ncn(C(=O)c2ccco2)n1 | 0 | -5 | 2 | 45* | 3 | 6 | 51* | 1
O=C(NNc1ccccc1[N+](=O)[O-])Nc1cccc(Cl)c1 | 9 | -1 | 2 | 33* | -2 | 2 | 31* | 0
COc1ccc(-c2nn(-c3ccccc3)cc2/C=N/Nc2cccc(C(=O)O)c2)cc1 | nt | nt | -11 | 33* | 6 | nt | -25 | 2
CCOc1ccc(NS(=O)(=O)c2cc(C(=O)NCCN3CCOCC3)ccc2C)cc1 | -1 | nt | 3 | nt | 3 | 1 | nt | nt
COc1ccc(/C=C/C(=O)Nn2cnnc2)cc1 | -2 | -7 | 2 | 80* | 3 | -1 | 71* | 4
CC1(C(=O)NS(=O)(=O)Cc2cccc(Cl)c2)CCN1C(=O)C1(c2ccc(Cl)cc2)CCC1 (centres undefined) | nt | nt | 2 | nt | 1 | nt | nt | nt
C=CCc1c(C)nc(-c2ccccc2)nc1N/N=C(\C)c1ccccc1 | 14 | -1 | -2 | 37* | 5 | nt | -27 | 0
CN(CCCN1CCOCC1)Cc1cn(C)nc1-c1ccccc1F | 1 | -4 | -3 | 4 | 0 | -12 | nt | nt
